Screens from PubChem.
DSG3 Ab inh = human desmoglein-3 autoantibody binding inhibition. P32926. DSG3-coupled beads, scFv-anti-DSG3-GFP binding, flow cytometry; hits give low values. binding (percent of control), % at 10 µM. 310,000 tested, 0.48% active. AID 588358;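 active means binding more than 3 SD below its plate's average and above zero; inconclusive means below that plate limit but binding exactly zero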;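 further: hits lower antibody fragment binding to DSG3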
NALP1 inh = NALP1 inhibition; S. cerevisiae NALP1/ASC/caspase-1 growth, X-gal OD620, 72 h; inhibition, % at 10 µM; 280,000 tested, 0.61% active; AID 2071; in the data active means inhibition mostly above about 24%, no sharp cut-off; inactive means mostly below about 32%
PolyA inhibitor = inhibitors of polyadenylation in S. cerevisiae; S. cerevisiae SKY197-pL101 polyadenylation reporter, beta-gal luminescence; efflux-impaired pdr1/pdr3 knockout yeast; score 100 = 6 SD above DMSO; activity score, % at 12 µM; 300,000 tested, 0.02% active; AID 1875;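 active means lowest replicate activity score at least 50, where 100 means six control SD above control mean; inconclusive means lowest score under 50 but half or more replicates reach 50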;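 further: yeast exposed to compound for 9 h at 30 °C; higher score means more reporter readthrough which indicates perturbed polyadenylation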
Arr AP2 block = inhibitors of human beta-arrestin and AP2 interaction; FITC-arrestin peptide / GST-AP2 beads, flow cytometry; AP2 beta2 appendage carries R879A mutation; inhibition, % at 10 µM; 340,000 tested, 0.31% active;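 active means inhibition above a set limit, near 3 SD of compounds lacking own fluorescence, cut at about 54% in these data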
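test system = AP2 appendage R879A on GSH beads | buffer or medium = PBS plus Tween 20 (0.05%) and BSA (0.1%) | incubation = 12 min plus 1 h, RT | detection = bead flow cytometry, FITC channel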
NALP3 yeast inh = blocks the NALP3 inflammasome reconstituted in yeast. Yeast reconstituted NLRP3/ASC/caspase-1, beta-gal luminescence, 24 h. inhibition, % at 10 µM. 330,000 tested, 0.39% active. AID 2825;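 active means inhibition of 50% or more; inactive means inhibition below 50%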
ALR inh = human ALR oxidase inhibition via reduced H2O2; P55789; purified ALR, DTT oxidation, H2O2 HRP-luminol luminescence; inhibition, % (test concentration not listed); 290,000 tested, 3.8% active; AID 485317;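 active means mean replicate inhibition above about 79%, with every replicate also reaching it, limit read from the data; inconclusive means only one of the two criteria met; inactive means mean below limit and not every replicate reaching it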
Target sequence (P55789 whole entry, looked up): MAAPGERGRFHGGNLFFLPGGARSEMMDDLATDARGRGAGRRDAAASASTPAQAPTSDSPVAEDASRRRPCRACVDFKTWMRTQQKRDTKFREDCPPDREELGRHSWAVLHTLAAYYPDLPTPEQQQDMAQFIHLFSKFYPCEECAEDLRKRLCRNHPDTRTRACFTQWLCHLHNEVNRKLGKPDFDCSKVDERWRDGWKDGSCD
Of the large screens only hits and unclear results are named; the others gave an inactive call. Most compounds without a hit are left out; they make up all but 4.6% or so of the library.

COc1ccc2cnn(-c3ccc(C)cc3)c(=O)c2c1OC	NALP1 inh 64
COc1ccc2cc3c(N)nn(C(=O)c4ccc(F)cc4)c3nc2c1	DSG3 Ab inh 61.8 (no result: NALP1 inh)
O=C(Nc1c2c(nn1-c1ccccc1)CS(=O)(=O)C2)c1cc2ccccc2o1	none (no result: DSG3 Ab inh)
N#CCn1c2ccccc2c2nc3ccccc3nc21	none
COc1cc(/C=N\N=C2/SC(CC(=O)O)C(=O)N2c2ccc(O)cc2)ccc1O (configuration not stated)	ALR inh 99.5
O=c1[nH][nH]c(=O)c(Cl)c1Cl	none (no result: NALP1 inh, PolyA inhibitor, NALP3 yeast inh, ALR inh)
CC(=O)c1ccc2c(c1)N(CCCN1CCC(CCO)CC1)c1ccccc1S2	ALR inh 96.2 (no result: NALP1 inh, PolyA inhibitor)
Fc1ccccc1-c1nnc2ccc3ccccc3n12	none
Cc1cccc(N2CCN(C(=O)c3ccc(NS(=O)(=O)c4ccc5[nH]c(=O)[nH]c5c4)cc3)CC2)c1C	none
COc1ccc(NC(=O)CSCC(=O)NCCc2ccccn2)cc1	ALR inh 97.7
Cc1ccccc1NC(=O)Cc1nc(CCl)cs1	ALR inh 92 (no result: DSG3 Ab inh)
CC(Sc1nnc(CC(=O)Nc2ccccc2F)n1C)C(=O)Nc1nccs1 (configuration not stated)	none
CCS(=O)(=O)CCSc1nc2ccccc2s1	ALR inh 99
CCCCNC(=O)CS(=O)Cc1nc(-c2cccc(Cl)c2)oc1C (configuration not stated)	ALR inh 100
O=C(NCc1ccccc1)c1ccc(C(=O)NCc2ccccc2)cc1	DSG3 Ab inh 79 (no result: NALP1 inh, PolyA inhibitor, NALP3 yeast inh, ALR inh)
O=S(=O)(c1ccc(NC(=S)N/N=C/c2ccc(O)c(O)c2)cc1)N1CCOCC1	ALR inh 98.8
CC(NC(=O)C1CCC(CNS(=O)(=O)c2ccc3c(c2)C(C)(C)C(=O)N3C)CC1)c1ccccc1 (configuration not stated)	none
COc1ccc(C2=Nn3c(nnc3-c3ccccc3F)SC2)cc1OC1CCOC1 (configuration not stated)	DSG3 Ab inh 82 (no result: NALP1 inh, PolyA inhibitor)
CC(CC(=O)c1ccccc1)=NCC(O)CN=C(C)CC(=O)c1ccccc1 (configuration not stated)	none (no result: NALP1 inh, PolyA inhibitor, Arr AP2 block, NALP3 yeast inh, ALR inh)
CN1C(C(=O)NCc2cccc(Br)c2)CC2Cn3c(nc4cc5ccccc5cc43)C21 (configuration not stated)	DSG3 Ab inh 91 (no result: NALP1 inh, ALR inh)
COc1ccc(Nc2nc3c(C)cccn3c(=O)c2C=NCc2ccccc2)cc1	DSG3 Ab inh 70.0
O=C(N/C(=C\c1ccco1)C(=O)N1CCCC1CO)c1ccccc1 (configuration not stated)	none (no result: ALR inh)
CC(=O)C1=C(O)C(=O)N(c2ccc(F)cc2)C1c1ccc(C)cc1 (configuration not stated)	none
O=C(CSc1nc2ccccc2[nH]1)Nc1ccc2[nH]c(=O)[nH]c2c1	ALR inh 98 (no result: DSG3 Ab inh, NALP1 inh, PolyA inhibitor)
COc1ccc(OC)c(/C=N/NC(=O)C(=O)N/N=C/c2cc(OC)ccc2OC)c1	DSG3 Ab inh 54 (no result: NALP1 inh, NALP3 yeast inh, ALR inh)
CN1C(=O)/C(=C/c2ccc(C(=O)Nc3ccc(O)cc3C(=O)O)cc2)SC1=S	ALR inh 97
Cc1[nH]nc2c1C(=O)CC(C)(C)C2	none
O=C(Nc1cccnc1)c1cc2cc(Br)ccc2o1	none (no result: ALR inh)
Cc1n[nH]c(=O)c2c(NC(=O)CSc3nncs3)oc(C)c12	none (no result: NALP1 inh)
COC(=O)c1ccsc1NC(=O)CN1CCN(Cc2ccc3c(c2)OCO3)CC1	none
CCN(Cc1ccncc1)Cc1ccc(OC)cc1OC	none
Cc1ccccc1Nc1nnc(SCc2cc(=O)n3ccsc3n2)s1	NALP1 inh 27
Cc1ccc2cc3c(N)c(C(=O)Nc4c(C)[nH]c(=O)[nH]c4=O)sc3nc2c1	ALR inh 96.4
C/C(=N\Nc1cccc2cccnc12)c1ccc[nH]1	ALR inh 96
CC(NCc1ccc2c(c1)OCO2)C(=O)NC1CCCCC1 (configuration not stated)	none
Cc1ccc(-c2nc(CS(=O)CC(=O)NC3CCCCC3)c(C)o2)cc1 (configuration not stated)	ALR inh 99
COc1ccc(-c2nn(-c3ccccc3)cc2/C=C2/SC(=S)N(Cc3ccco3)C2=O)c(C)c1	DSG3 Ab inh 87
S=c1[nH]c(-c2ccccc2)cn1/N=C/c1cccs1	none
COc1ccc(C(=O)Nc2ccc(S(=O)(=O)NC(C)=O)cc2)cc1[N+](=O)[O-]	ALR inh 99
S=C(NCC1CCCO1)N1CCN(c2ccccc2)CC1 (configuration not stated)	ALR inh 98
Cc1csc(NC(=O)c2c(O)c3c(n(CC(C)C)c2=O)CCCC3)n1	NALP1 inh 30.9
CN(C(=S)NC(=O)C1CC1)c1ccc(O)cc1	ALR inh 97 (no result: NALP1 inh, PolyA inhibitor)
CCCCn1c(N)c(N(CCOC)C(=O)c2ccc(COc3ccccc3)o2)c(=O)[nH]c1=O	none (no result: NALP1 inh)
COC(=O)/C=C/C(=O)N1CCN(c2ccccc2)CC1	ALR inh 97 (no result: NALP3 yeast inh)
CCCCOC(=O)Nc1ccc(N(C)C)cc1	PolyA inhibitor inconclusive, ALR inh 99.4
CCCNC(=O)c1ccccc1NC(=O)COc1cccc2c1OC(C)(C)C2	none (no result: NALP1 inh, ALR inh)
CC(C)CN(C(=O)COC(=O)CSc1ccc(Br)cc1)C1CCS(=O)(=O)C1 (configuration not stated)	none (no result: NALP1 inh, PolyA inhibitor, ALR inh)
COC(=O)NCC(c1cccnc1)N1CCN(c2ccccc2F)CC1 (configuration not stated)	none
CC1CCCCC1Nc1nc2ccc(Cl)cc2n2cnnc12 (configuration not stated)	none
O=C(COc1ccc2ccc(=O)oc2c1)NC1CCN(Cc2ccccc2)CC1	none
O=C(Cc1ccccc1)N/N=C/c1cccs1	none
CN(Cc1ccco1)S(=O)(=O)c1nnc(NC(=O)c2cccc(Cl)c2)s1	ALR inh 96
O=C1c2cccc([N+](=O)[O-])c2C(=O)N1CCO	none
Cc1ccc(NC(=O)Cn2nc(C(=O)O)c3ccccc3c2=O)cc1S(=O)(=O)N1CCOCC1	none (no result: NALP1 inh, PolyA inhibitor)
CC(=O)NNC(=S)NC(=O)c1ccc(C)cc1	none (no result: ALR inh)
CCC1CCCCN1CCCNC(=O)CS(=O)Cc1nc(-c2ccc(OC)c(OC)c2)oc1C (configuration not stated)	ALR inh 100
